Published values gathered from unrelated publications.
Target: Serine/threonine-protein kinase PLK3 (PLK3, Homo sapiens, UniProt Q9H4B4)

O=C(N1CCS(=O)(=O)CC1)N1C[C@H](c2ccc(OC(F)(F)F)cc2)C[C@H](c2nc(C3CC3)no2)C1
remaining binding (cell-free assay, competition with immobilised ligand; 1 µM): 98%

O=C(CSc1nc2nccnc2c(=O)n1CCc1ccccc1)Nc1nccs1
inhibition (enzyme activity, inhibitor; 10 µM): 4%

Cc1cc(NC(=O)c2cccc3cc(-c4cccc5[nH]nc(N)c45)ccc23)ccc1F
activity vs control (enzyme activity, inhibitor; 0.1 µM): 92%

Cc1cnc(NC2CCOCC2)nc1-n1cnc(C(=O)NC(CN)c2cc(F)cc(Cl)c2)c1 (stereo not shown)
remaining activity (enzyme activity, inhibitor, radiometric; 1 µM): 88%

CC(C)(O)[C@H]1CC[C@H](Nc2ccc3ncc(-c4cccc(C(F)(F)F)c4)n3n2)CC1
remaining activity (enzyme activity, inhibitor; 1 µM): 102%

COc1cc2ncnc(Nc3ccc(Oc4ccccc4)c(C)c3C)c2cc1OC
inhibition (enzyme activity, inhibitor; 1 µM): -16%

O=C(Nc1cnn(-c2csc(C(=O)NC3COC3)c2)c1)Nc1c(F)cccc1Cl
remaining activity (enzyme activity, inhibitor; 5 µM): 96%

CN1CCN(c2cnc3c(C4CCN(C(=O)c5ccc(OC(F)(F)F)cc5N)CC4)ncnc3c2)CC1
remaining binding (cell-free assay, competition with immobilised ligand; 1 µM): 100%

CCN(CC)CCNC(=O)c1c(C)[nH]c(/C=C2\C(=O)Nc3ccc(F)cc32)c1C
inhibition (enzyme activity, inhibitor; 0.3 µM): -10%

CN([C@@H]1CCc2c(CC(=O)O)c3cc(S(C)(=O)=O)ccc3n2C1)S(=O)(=O)c1ccc(F)cc1
remaining binding (cell-free assay, competition with immobilised ligand; 1 µM): 70%

COc1cc(-c2cc(-c3ccc(N4CCNCC4)cc3)cnc2C)cc(OC)c1OC
inhibition (enzyme activity, inhibitor; 1 µM): 1%

CNC(=O)c1cc(Oc2ccc(NC(=O)Nc3ccc(Cl)c(C(F)(F)F)c3)cc2)ccn1
inhibition (enzyme activity, inhibitor; 0.3 µM): -12%

Nc1cnc(N2CCc3cc(S(=O)(=O)Nc4c(F)cc(Cl)cc4F)cc(N4CCCC4=O)c32)nc1
remaining binding (cell-free assay, competition with immobilised ligand; 1 µM): 100%

CC(C)c1ccc(NC(=O)c2cccs2)c(-c2nc3ccccc3[nH]c2=O)c1
activity vs control (enzyme activity, inhibitor; 1 µM): 97%

COc1cc2c(Nc3ccc(Br)cc3F)ncnc2cc1OCC1CCN(C)CC1
remaining signal (cell-free assay; 0.5 µM): 95%

CCCS(=O)(=O)Nc1ccc(F)c(C(=O)c2c[nH]c3ncc(-c4ccc(Cl)cc4)cc23)c1F
inhibition (enzyme activity, inhibitor; 1 µM): < 10%

Cc1sc(C(=O)NC2COC2)cc1-n1cc(NC(=O)Nc2c(F)cccc2Cl)cn1
remaining activity (enzyme activity, inhibitor; 10 µM): 102%

CCOC(=O)c1cc2cc(-c3cc(C(=O)NCc4ccc(C(=O)O)cc4)nn3C)ccc2[nH]1
remaining binding (cell-free assay, competition with immobilised ligand; 0.1 µM): 70%

CC(C)(C)c1nc2c(s1)c1nc(N)ncc1c1ccc(NS(=O)(=O)c3c(F)cccc3F)c(F)c12
remaining activity (enzyme activity, inhibitor, radiometric; 1 µM): 91%

N#CC1(c2ccccn2)CCN(Cc2cc(C(=O)N3CCCC3)c(=O)n3ccccc23)CC1
remaining binding (cell-free assay, competition with immobilised ligand; 1 µM): 100%

Cc1ccc(Nc2nccc(N(C)c3ccc4c(C)n(C)nc4c3)n2)cc1S(N)(=O)=O
inhibition (enzyme activity, inhibitor; 10 µM): -9%

O=c1cc(N2CCOCC2)oc2c(-c3ccccc3)cccc12
remaining signal (cell-free assay; 0.5 µM): 71.9%

O=C1NC(c2ccccn2)Sc2ccccc21 (stereo not shown)
remaining binding (cell-free assay, competition with immobilised ligand; 1 µM): 88%

O=C1NC(=O)c2cc(Nc3ccc(F)cc3)c(Nc3ccc(F)cc3)cc21
remaining signal (cell-free assay; 0.5 µM): 98%

Nc1ncnc2occ(-c3ccc(NC(=O)Nc4cc(C(F)(F)F)ccc4F)cc3)c12
remaining signal (cell-free assay, inhibitor; 20 µM): 0.05%
